# Experimental data pooled from the literature.
# Compare with care: the assays were run in different laboratories.
# Target: Calcium/calmodulin-dependent protein kinase type II subunit beta (CAMK2B, Homo sapiens, UniProt Q13554)
SMILES,assay,conditions,measurement,result
O=c1[nH]c2ccccc2n1C1CCN(Cc2ccc(-c3[nH]c4cc5ncnc5cc4nc3-c3ccccc3)cc2)CC1,enzyme activity,0.5 µM,remaining activity,104%
Nc1ncc(-c2nc(N3CCOCC3)nc(N3CCOCC3)n2)c(C(F)F)n1,"binding, competition with immobilised ligand",10 µM,remaining binding,69%
C#Cc1n[nH]c2c(-c3cn(C(C)c4ccccn4)c(=O)[nH]c3=O)cc(F)cc12 (centres unmarked),"enzyme activity, inhibitor",1 µM,inhibition,4.3%
CC(C)(C)c1cc(C=C(C#N)C#N)cc(Br)c1O,"enzyme activity, inhibitor",0.5 µM,remaining activity,99.3%
Cc1nn(C)cc1-c1nc2c(N3CCN(Cc4ccc(Cl)cc4)CC3)c(Cl)cnc2[nH]1,"binding, competition with immobilised ligand",1 µM,remaining binding,94%
N#CC1(c2ccccn2)CCN(Cc2cc(C(=O)O)c(=O)n3ccccc23)CC1,"cell-free assay, competition with immobilised ligand",1 µM,remaining binding,100%
Cn1cc(-c2cccc(N3CCc4c(sc5c4CC(C)(C)C5)C3=O)c2CO)cc(Nc2ccncn2)c1=O,"enzyme activity, inhibitor",1 µM,inhibition,12%
Cn1cncc1[C@@](O)(COc1ccc(C#N)cc1-c1ccc(OC(F)(F)F)cc1)c1ccc(C#N)cc1,"cell-free assay, competition with immobilised ligand",1 µM,remaining binding,90%
C#Cc1n[nH]c2c(-c3cn([C@@H](C)c4ccccc4)c(=O)[nH]c3=O)cc(F)cc12,"enzyme activity, inhibitor",0.1 µM,inhibition,6.5%
COc1ncccc1-c1cnn2ccc(N3CCN(C(=O)OC(C)C)CC3)nc12,"binding, competition with immobilised ligand",1 µM,remaining binding,81%
Cn1cc(-c2cc(F)cc(N3CCn4c(cc5c4CCCC5)C3=O)c2CO)cc(Nc2ccc(N3CCN(C4COC4)CC3)cn2)c1=O,"enzyme activity, inhibitor",0.1 µM,inhibition,7%
